Laboratory results as given in ChEMBL document CHEMBL4152382, “Discovery of Tarantula Venom-Derived NaV1.7-Inhibitory JzTx-V Peptide 5-Br-Trp24 Analogue AM-6120 with Systemic Block of Histamine-Induced Pruritis” (J Med Chem, 2018).

How the values were obtained:
[1] = biological target: Sodium channel protein type 9 subunit alpha (Homo sapiens, UniProt Q15858); experiment: Inhibition of human Nav1.7 expressed in HEK293 cells at holding potential of -125 mV […] by patchxpress-based electrophysiology assay; type: cell-based
Sequence of Sodium channel protein type 9 subunit alpha (Q15858 whole entry): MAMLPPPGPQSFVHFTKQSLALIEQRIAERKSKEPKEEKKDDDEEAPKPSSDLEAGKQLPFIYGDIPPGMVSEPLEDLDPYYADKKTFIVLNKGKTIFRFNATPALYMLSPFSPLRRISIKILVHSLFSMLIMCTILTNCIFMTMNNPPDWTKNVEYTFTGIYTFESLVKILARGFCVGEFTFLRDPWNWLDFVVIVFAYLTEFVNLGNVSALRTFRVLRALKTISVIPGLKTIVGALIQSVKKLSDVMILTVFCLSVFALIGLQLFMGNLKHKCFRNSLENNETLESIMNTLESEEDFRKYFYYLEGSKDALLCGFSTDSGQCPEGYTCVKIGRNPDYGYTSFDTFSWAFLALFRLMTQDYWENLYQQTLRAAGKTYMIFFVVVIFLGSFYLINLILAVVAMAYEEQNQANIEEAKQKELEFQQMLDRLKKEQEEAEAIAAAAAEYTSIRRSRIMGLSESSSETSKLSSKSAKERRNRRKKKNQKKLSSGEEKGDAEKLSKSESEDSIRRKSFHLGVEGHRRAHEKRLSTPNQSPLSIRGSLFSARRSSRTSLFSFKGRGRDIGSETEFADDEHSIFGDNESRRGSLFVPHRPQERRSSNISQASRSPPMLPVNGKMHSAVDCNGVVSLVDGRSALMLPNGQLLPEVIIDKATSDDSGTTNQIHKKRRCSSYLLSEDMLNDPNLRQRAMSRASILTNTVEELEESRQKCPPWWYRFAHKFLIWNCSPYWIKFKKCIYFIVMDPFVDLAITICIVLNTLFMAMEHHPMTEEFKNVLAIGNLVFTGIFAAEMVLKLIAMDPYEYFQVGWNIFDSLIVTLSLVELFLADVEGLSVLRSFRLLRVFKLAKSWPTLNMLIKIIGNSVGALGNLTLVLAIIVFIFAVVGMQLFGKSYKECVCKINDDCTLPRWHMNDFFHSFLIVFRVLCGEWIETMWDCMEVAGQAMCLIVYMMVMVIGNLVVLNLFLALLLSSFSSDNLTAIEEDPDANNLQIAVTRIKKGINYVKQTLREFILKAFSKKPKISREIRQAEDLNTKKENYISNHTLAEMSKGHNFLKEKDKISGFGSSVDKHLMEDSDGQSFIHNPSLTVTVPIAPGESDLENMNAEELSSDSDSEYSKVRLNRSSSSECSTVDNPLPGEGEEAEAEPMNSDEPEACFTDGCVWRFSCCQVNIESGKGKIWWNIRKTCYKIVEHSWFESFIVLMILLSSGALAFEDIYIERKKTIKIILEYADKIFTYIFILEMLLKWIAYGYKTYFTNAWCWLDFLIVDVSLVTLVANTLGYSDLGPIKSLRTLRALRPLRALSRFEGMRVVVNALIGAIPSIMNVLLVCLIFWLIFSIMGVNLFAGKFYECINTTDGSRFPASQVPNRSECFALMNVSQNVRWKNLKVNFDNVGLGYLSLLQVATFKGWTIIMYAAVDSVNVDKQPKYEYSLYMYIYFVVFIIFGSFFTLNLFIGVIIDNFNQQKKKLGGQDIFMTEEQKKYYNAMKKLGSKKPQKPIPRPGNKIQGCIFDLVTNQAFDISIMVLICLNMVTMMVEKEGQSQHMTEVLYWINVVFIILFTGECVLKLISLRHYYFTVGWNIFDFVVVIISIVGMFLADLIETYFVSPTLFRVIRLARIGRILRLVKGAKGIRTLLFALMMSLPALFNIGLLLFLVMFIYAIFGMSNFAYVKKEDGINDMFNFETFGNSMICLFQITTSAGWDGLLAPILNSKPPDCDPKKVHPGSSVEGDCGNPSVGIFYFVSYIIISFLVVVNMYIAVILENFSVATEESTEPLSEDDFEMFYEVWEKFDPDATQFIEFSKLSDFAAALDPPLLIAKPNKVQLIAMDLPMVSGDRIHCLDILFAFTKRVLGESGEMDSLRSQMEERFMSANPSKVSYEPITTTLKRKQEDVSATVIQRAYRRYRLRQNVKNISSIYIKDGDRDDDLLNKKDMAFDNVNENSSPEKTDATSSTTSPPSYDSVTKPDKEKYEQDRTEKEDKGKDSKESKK

[2] = biological target: Sodium channel protein type 4 subunit alpha (Homo sapiens, UniProt P35499); experiment: Inhibition of human Nav1.4 expressed in HEK293 cells at holding potential of -125 mV […] by patchxpress-based electrophysiology assay; type: cell-based
Sequence of Sodium channel protein type 4 subunit alpha (P35499 whole entry): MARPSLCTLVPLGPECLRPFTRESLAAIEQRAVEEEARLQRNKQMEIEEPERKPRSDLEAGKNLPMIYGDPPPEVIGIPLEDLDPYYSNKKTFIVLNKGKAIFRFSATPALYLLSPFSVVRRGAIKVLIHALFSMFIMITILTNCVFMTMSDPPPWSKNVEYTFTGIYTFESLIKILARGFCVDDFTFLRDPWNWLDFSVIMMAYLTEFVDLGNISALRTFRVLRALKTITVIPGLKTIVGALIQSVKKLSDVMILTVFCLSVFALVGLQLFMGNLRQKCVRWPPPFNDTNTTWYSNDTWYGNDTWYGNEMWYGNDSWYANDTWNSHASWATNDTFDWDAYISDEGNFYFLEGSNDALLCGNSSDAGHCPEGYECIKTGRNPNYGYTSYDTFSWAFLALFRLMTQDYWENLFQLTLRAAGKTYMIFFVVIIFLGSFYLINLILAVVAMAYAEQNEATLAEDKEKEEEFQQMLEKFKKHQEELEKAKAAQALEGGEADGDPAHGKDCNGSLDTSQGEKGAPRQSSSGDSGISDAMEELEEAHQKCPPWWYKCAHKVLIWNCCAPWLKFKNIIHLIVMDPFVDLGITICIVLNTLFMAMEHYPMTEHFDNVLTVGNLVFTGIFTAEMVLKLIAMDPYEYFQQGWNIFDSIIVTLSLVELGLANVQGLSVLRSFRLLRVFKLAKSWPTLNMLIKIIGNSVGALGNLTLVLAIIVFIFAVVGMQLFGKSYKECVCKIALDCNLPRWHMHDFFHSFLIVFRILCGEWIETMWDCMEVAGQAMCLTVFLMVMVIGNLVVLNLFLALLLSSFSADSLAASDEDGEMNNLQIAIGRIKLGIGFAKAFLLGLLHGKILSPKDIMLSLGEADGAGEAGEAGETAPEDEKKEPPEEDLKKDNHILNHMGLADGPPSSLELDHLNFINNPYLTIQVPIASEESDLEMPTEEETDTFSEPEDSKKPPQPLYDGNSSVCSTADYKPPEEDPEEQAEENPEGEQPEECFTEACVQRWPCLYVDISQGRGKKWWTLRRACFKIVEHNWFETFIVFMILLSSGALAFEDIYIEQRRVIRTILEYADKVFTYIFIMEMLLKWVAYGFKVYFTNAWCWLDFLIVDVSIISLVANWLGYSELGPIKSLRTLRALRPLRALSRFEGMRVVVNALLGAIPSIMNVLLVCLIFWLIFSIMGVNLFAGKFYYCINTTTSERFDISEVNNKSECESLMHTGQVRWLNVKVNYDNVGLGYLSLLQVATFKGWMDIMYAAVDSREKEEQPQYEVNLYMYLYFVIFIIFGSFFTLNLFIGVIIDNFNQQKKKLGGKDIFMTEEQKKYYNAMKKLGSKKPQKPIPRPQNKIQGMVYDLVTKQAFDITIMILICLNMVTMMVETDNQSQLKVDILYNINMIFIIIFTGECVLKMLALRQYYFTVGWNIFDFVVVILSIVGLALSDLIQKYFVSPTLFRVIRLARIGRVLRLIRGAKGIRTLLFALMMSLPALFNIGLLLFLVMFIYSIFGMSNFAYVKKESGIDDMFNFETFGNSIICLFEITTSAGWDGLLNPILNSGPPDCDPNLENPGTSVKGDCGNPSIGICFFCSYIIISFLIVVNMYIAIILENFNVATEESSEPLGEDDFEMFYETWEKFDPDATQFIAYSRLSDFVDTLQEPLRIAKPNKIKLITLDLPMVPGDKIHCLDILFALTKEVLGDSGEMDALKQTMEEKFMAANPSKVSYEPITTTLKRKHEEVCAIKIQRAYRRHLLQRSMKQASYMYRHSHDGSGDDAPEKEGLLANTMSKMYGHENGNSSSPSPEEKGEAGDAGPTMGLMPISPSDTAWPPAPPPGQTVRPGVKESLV

[3] = biological target: Sodium channel protein type 8 subunit alpha (Homo sapiens, UniProt Q9UQD0); experiment: Inhibition of human Nav1.6 expressed in HEK293 cells at holding potential of -125 mV […] by patchxpress-based electrophysiology assay; type: cell-based
[4] = biological target: Sodium channel protein type 5 subunit alpha (Homo sapiens, UniProt Q14524); experiment: Inhibition of human Nav1.5 expressed in HEK293 cells at holding potential of […] after 10 mins by patchxpress-based electrophysiology assay; type: cell-based
[5] = biological target: Sodium channel protein type 10 subunit alpha (Homo sapiens, UniProt Q9Y5Y9); experiment: Inhibition of human Nav1.8 expressed in HEK293 cells after 10 mins by patchxpress-based electrophysiology; type: cell-based
[6] = AUCt in C57/BL6 mouse at 2 mg/kg, sc by LC-MS/MS analysis; type: ADME, organism-based; settings: in vivo
Outline: (§1)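 Male C57Bl/6 mice, n = 3 per time point, given a single 2 mg/kg subcutaneous dose. Plasma levels were quantified by LC-MS/MS over time, and pharmacokinetic parameters were derived from the plasma profiles. Data are reported as mean ± SEM for each time point.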

[7] = Apparent […] clearance in C57/BL6 mouse at 2 mg/kg, sc by LC-MS/MS analysis; type: ADME, organism-based; settings: in vivo; outline: as §1
[8] = Cmax in C57/BL6 mouse at 2 mg/kg, sc by LC-MS/MS analysis; type: ADME, organism-based; design: dose 2 mg/kg, route subcutaneous; settings: in vivo; outline: as §1
[9] = MRT in C57/BL6 mouse at 2 mg/kg, sc by LC-MS/MS analysis; type: ADME, organism-based; settings: in vivo; outline: as §1
[10] = Half life in C57/BL6 mouse at 2 mg/kg, sc by LC-MS/MS analysis; type: ADME, organism-based; settings: in vivo; outline: as §1
[11] = Tmax in C57/BL6 mouse at 2 mg/kg, sc by LC-MS/MS analysis; type: ADME, organism-based; settings: in vivo; outline: as §1
Mus musculus [12] = experiment: Volume of distribution at steady state in C57/BL6 mouse at 2 mg/kg, sc by LC-MS/MS analysis; type: ADME, organism-based; settings: in vivo; outline: as §1
[13] = Plasma concentration in C57/BL6 mouse at 2 mg/kg, sc after 30 mins by LC-MS/MS analysis; type: ADME, organism-based; settings: in vivo, 0.5 h; outline: as §1
Mus musculus [14] = experiment: In vivo inhibition of Nav1.7 in C57/BL6 mouse model of histamine-induced pruritis assessed as reduction in scratching bouts at 10 mg/kg, […] dosed 2 hrs before histamine challenge and measured for 15 mins relative to control; type: functional

Structure (SMILES) | IC50 [1] | IC50 [2] | further results
C#CC[C@H](N)C(=O)N[C@@H](Cc1ccc(O)cc1)C(=O)N[C@H]1CSSC[C@@H]2NC(=O)[C@@H]3CSSC[C@@H](C(=O)N[C@@H](CCCNC(=N)N)C(=O)N[C@@H](CCCCN)C(=O)N[C@@H](CCC(=O)O)C(=O)N[C@H](C(N)=O)[C@@H](C)CC)NC(=O)[C@H](Cc4c[nH]c5ccc(Br)cc45)NC(=O)[C@H](CC(C)C)NC(=O)[C@H](CCCCN)NC(=O)[C@H](CSSC[C@H](NC(=O)[C@H]([C@@H](C)O)NC(=O)[C@H](Cc4c[nH]c5ccccc45)NC(=O)[C@H](CCCC)NC(=O)[C@H](Cc4c[nH]c5ccccc45)NC(=O)[C@H](CCCCN)NC(=O)[C@H](CCC(N)=O)NC1=O)C(=O)N[C@@H](CC(=O)O)C(=O)N[C@@H](CO)C(=O)N[C@@H](CCCCN)C(=O)N[C@@H](CCCNC(=N)N)C(=O)N[C@@H](C)C(=O)N3)NC(=O)[C@H](CCCNC(=N)N)NC(=O)[C@H](CC(C)C)NC(=O)CNC(=O)[C@H](CCC(=O)O)NC2=O | 0.26 nM | 53 nM | IC50 [3]: 66 nM; IC50 [4]: 260 nM; IC50 [5]: 509 nM; AUC(0-t) [6]: 3.44 µM·h; CL/F [7]: 2.57 mL/min/kg; Cmax [8]: 892 nM; MRT [9]: 3.55 h; half-life [10]: 2.38 h; Tmax [11]: 0.5 h; Vdss (Mus musculus [12]): 0.547 L/kg; Drug uptake [13]: Active
C#CC[C@H](N)C(=O)N[C@@H](Cc1ccc(O)cc1)C(=O)N[C@H]1CSSC[C@@H]2NC(=O)[C@@H]3CSSC[C@@H](C(=O)N[C@@H](CCCNC(=N)N)C(=O)N[C@@H](CCCCN)C(=O)N[C@@H](CCC(=O)O)C(=O)N[C@@H](Cc4ccccc4)C(N)=O)NC(=O)[C@H](Cc4c[nH]c5ccccc45)NC(=O)[C@H](CC(C)C)NC(=O)[C@H](CCCCN)NC(=O)[C@H](CSSC[C@H](NC(=O)[C@H]([C@@H](C)O)NC(=O)[C@H](Cc4c[nH]c5ccccc45)NC(=O)[C@H](CCCC)NC(=O)[C@H](Cc4c[nH]c5ccccc45)NC(=O)[C@H](CCCCN)NC(=O)[C@H](CCC(N)=O)NC1=O)C(=O)N[C@@H](CC(=O)O)C(=O)N[C@@H](CO)C(=O)N[C@@H](CCCCN)C(=O)N[C@@H](CCCNC(=N)N)C(=O)N[C@@H](C)C(=O)N3)NC(=O)[C@H](CCCNC(=N)N)NC(=O)[C@H](CC(C)C)NC(=O)CNC(=O)[C@H](CCC(=O)O)NC2=O | 0.2 nM | 162 nM | 
C#CC[C@H](N)C(=O)N[C@@H](Cc1ccc(O)cc1)C(=O)N[C@H]1CSSC[C@@H]2NC(=O)[C@@H]3CSSC[C@@H](C(=O)N[C@@H](CCCNC(=N)N)C(=O)N[C@@H](CCCCN)C(=O)N[C@@H](CCC(=O)O)C(=O)N[C@H](C(N)=O)[C@@H](C)CC)NC(=O)[C@H](Cc4c[nH]c5ccc(Cl)cc45)NC(=O)[C@H](CC(C)C)NC(=O)[C@H](CCCCN)NC(=O)[C@H](CSSC[C@H](NC(=O)[C@H]([C@@H](C)O)NC(=O)[C@H](Cc4c[nH]c5ccccc45)NC(=O)[C@H](CCCC)NC(=O)[C@H](Cc4c[nH]c5ccccc45)NC(=O)[C@H](CCCCN)NC(=O)[C@H](CCC(N)=O)NC1=O)C(=O)N[C@@H](CC(=O)O)C(=O)N[C@@H](CO)C(=O)N[C@@H](CCCCN)C(=O)N[C@@H](CCCNC(=N)N)C(=O)N[C@@H](C)C(=O)N3)NC(=O)[C@H](CCCNC(=N)N)NC(=O)[C@H](CC(C)C)NC(=O)CNC(=O)[C@H](CCC(=O)O)NC2=O | 3.1 nM | 23 nM | 
C#CC[C@H](N)C(=O)N[C@@H](Cc1ccc(O)cc1)C(=O)N[C@H]1CSSC[C@@H]2NC(=O)[C@@H]3CSSC[C@@H](C(=O)N[C@@H](CCCNC(=N)N)C(=O)N[C@@H](CCCCN)C(=O)N[C@@H](CCC(=O)O)C(=O)N[C@H](C(N)=O)[C@@H](C)CC)NC(=O)[C@H](Cc4c[nH]c5cc(Br)ccc45)NC(=O)[C@H](CC(C)C)NC(=O)[C@H](CCCCN)NC(=O)[C@H](CSSC[C@H](NC(=O)[C@H]([C@@H](C)O)NC(=O)[C@H](Cc4c[nH]c5ccccc45)NC(=O)[C@H](CCCC)NC(=O)[C@H](Cc4c[nH]c5ccccc45)NC(=O)[C@H](CCCCN)NC(=O)[C@H](CCC(N)=O)NC1=O)C(=O)N[C@@H](CC(=O)O)C(=O)N[C@@H](CO)C(=O)N[C@@H](CCCCN)C(=O)N[C@@H](CCCNC(=N)N)C(=O)N[C@@H](C)C(=O)N3)NC(=O)[C@H](CCCNC(=N)N)NC(=O)[C@H](CC(C)C)NC(=O)CNC(=O)[C@H](CCC(=O)O)NC2=O | 8.9 nM | 39 nM | 
C#CC[C@H](N)C(=O)N[C@@H](Cc1ccc(O)cc1)C(=O)N[C@H]1CSSC[C@@H]2NC(=O)[C@@H]3CSSC[C@@H](C(=O)N[C@@H](CCCNC(=N)N)C(=O)N[C@@H](CCCCN)C(=O)N[C@@H](CCC(=O)O)C(=O)N[C@@H](CCc4ccccc4)C(N)=O)NC(=O)[C@H](Cc4c[nH]c5ccccc45)NC(=O)[C@H](CC(C)C)NC(=O)[C@H](CCCCN)NC(=O)[C@H](CSSC[C@H](NC(=O)[C@H]([C@@H](C)O)NC(=O)[C@H](Cc4c[nH]c5ccccc45)NC(=O)[C@H](CCCC)NC(=O)[C@H](Cc4c[nH]c5ccccc45)NC(=O)[C@H](CCCCN)NC(=O)[C@H](CCC(N)=O)NC1=O)C(=O)N[C@@H](CC(=O)O)C(=O)N[C@@H](CO)C(=O)N[C@@H](CCCCN)C(=O)N[C@@H](CCCNC(=N)N)C(=O)N[C@@H](C)C(=O)N3)NC(=O)[C@H](CCCNC(=N)N)NC(=O)[C@H](CC(C)C)NC(=O)CNC(=O)[C@H](CCC(=O)O)NC2=O | 0.3 nM | 23 nM | 
CN(C)CCOC(c1ccccc1)c1ccccc1 [DIPHENHYDRAMINE] |  |  | inhibition in vivo at 10 mg/kg (Mus musculus [14]): 89.7%
C#CC[C@H](NC(=O)[C@@H](N)CCC(=O)O)C(=O)N[C@H]1CSSC[C@@H]2NC(=O)[C@@H]3CSSC[C@@H](C(=O)N[C@@H](CCCNC(=N)N)C(=O)N[C@@H](CCCCN)C(=O)N[C@@H](CCC(=O)O)C(=O)N[C@H](C(N)=O)[C@@H](C)CC)NC(=O)[C@H](Cc4c[nH]c5ccc(Br)cc45)NC(=O)[C@H](CC(C)C)NC(=O)[C@H](CCCCN)NC(=O)[C@H](CSSC[C@H](NC(=O)[C@H]([C@@H](C)O)NC(=O)[C@H](Cc4c[nH]c5ccccc45)NC(=O)[C@H](CCCC)NC(=O)[C@H](Cc4c[nH]c5ccccc45)NC(=O)[C@H](CCCCN)NC(=O)[C@H](CCC(N)=O)NC1=O)C(=O)N[C@@H](CC(=O)O)C(=O)N[C@@H](CO)C(=O)N[C@@H](CCC(=O)O)C(=O)N[C@@H](CCCNC(=N)N)C(=O)N[C@@H](C)C(=O)N3)NC(=O)[C@H](CCCNC(=N)N)NC(=O)[C@H](CC(C)C)NC(=O)CNC(=O)[C@H](CCC(=O)O)NC2=O | 0.5 nM | 72 nM | 
C#CC[C@H](NC(=O)[C@@H](N)CCC(=O)O)C(=O)N[C@H]1CSSC[C@@H]2NC(=O)[C@@H]3CSSC[C@@H](C(=O)N[C@@H](CCCNC(=N)N)C(=O)N[C@@H](CCCCN)C(=O)N[C@@H](CCC(=O)O)C(=O)N[C@H](C(N)=O)[C@@H](C)CC)NC(=O)[C@H](Cc4c[nH]c5ccc(Br)cc45)NC(=O)[C@H](CC(C)C)NC(=O)[C@H](CCCCN)NC(=O)[C@H](CSSC[C@H](NC(=O)[C@H]([C@@H](C)O)NC(=O)[C@H](Cc4c[nH]c5ccccc45)NC(=O)[C@H](CCCC)NC(=O)[C@H](Cc4c[nH]c5ccccc45)NC(=O)[C@H](CCCCN)NC(=O)[C@H](CCC(N)=O)NC1=O)C(=O)N[C@@H](CC(=O)O)C(=O)N[C@@H](CCC(=O)O)C(=O)N[C@@H](CCCCN)C(=O)N[C@@H](CCCNC(=N)N)C(=O)N[C@@H](C)C(=O)N3)NC(=O)[C@H](CCCNC(=N)N)NC(=O)[C@H](CC(C)C)NC(=O)CNC(=O)[C@H](CCC(=O)O)NC2=O | 2.5 nM | 89 nM | 
